From ChEMBL document CHEMBL4251734, “Study on Liposomal Encapsulation of New Bodipy Sensitizers for Photodynamic Therapy” (ACS Med Chem Lett, 2018)
The source made the active and inactive calls. No cut-off for these calls is given here.

Experiments:
SK-OV-3 [1] = test: Photocytotoxicity in human SKOV3 cells assessed as cell death at 0.1 to 1 uM incubated for 6 hrs followed by PDT-1200 light irradiation at 20 J/cm2 measured after 16 hrs by MTT assay; type: functional, cell-based
Method in brief: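 Free photosensitizer, not encapsulated in liposomes, was added to SK-OV-3 cells. The cells were then exposed to light at 20 J cm^-2, a dose chosen from a preliminary light-dose series. A dark plate served as the control. Viability was read by MTT, and IC50 was taken as the PS concentration killing 50% of cells. Each light treatment was done in triplicate.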

SK-OV-3 [2] = test: Photocytotoxicity in human SKOV3 cells assessed as cell death incubated for 6 hrs followed by PDT-1200 light irradiation at 20 J/cm2 measured after 16 hrs using liposome-encapsulated compound by MTT assay; type: functional, cell-based; settings: SK-OV-3, light or radiation study
Method in brief: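 Photosensitizer was loaded into egg phosphatidylcholine/DOPE liposomes (mole ratio EPC:DOPE:PS 70:25:5). Loaded PS was quantified by absorbance in DMSO against standard curves. SK-OV-3 cells were treated and irradiated at 20 J cm^-2, with a dark plate as the control. Viability was read by MTT. IC50 was taken as the PS concentration killing 50% of cells. Triplicate.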

[3] = Dark toxicity in human SKOV3 cells assessed as cell death at 0.1 to 1 uM incubated for 6 hrs using liposome-encapsulated compound by MTT assay; type: cell-based; settings: sk-ov-3, 6 h
Method in brief: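 Liposomes of egg phosphatidylcholine, DOPE and photosensitizer at mole ratio 70:25:5. The PS content of the liposomes was estimated from absorbance after dissolving them in DMSO, read against standard curves of each pure PS in DMSO. Treated SK-OV-3 plates were kept shielded from all light, including stray light, as the dark control. Viability was read by MTT. Triplicate.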

| SMILES | Activity (SK-OV-3 [1]) | IC50 (SK-OV-3 [2]) | Activity [3] |
| --- | --- | --- | --- |
| COc1ccc(/C=C/C2=[N+]3C(=C(c4ccccc4)c4c(C)c(I)c(/C=C/c5ccc(OC)c(OC)c5)n4[B-]3(F)F)C(C)=C2I)cc1OC | inactive | 880 nM | Non-Toxic |
| CC1=C(I)C(/C=C/c2ccccc2OCc2ccccn2)=[N+]2C1=C(c1ccc([N+](=O)[O-])cc1)c1c(C)c(I)c(/C=C/c3ccccc3OCc3ccccn3)n1[B-]2(F)F | inactive | 650 nM | Non-Toxic |
| COc1ccc(/C=C/C2=[N+]3C(=C(c4ccc([N+](=O)[O-])cc4)c4c(C)c(I)c(/C=C/c5ccc(OC)c(OC)c5)n4[B-]3(F)F)C(C)=C2I)cc1OC | inactive | 350 nM | Non-Toxic |
| COc1cc(/C=C/C2=[N+]3C(=C(c4ccc([N+](=O)[O-])cc4)c4c(C)c(I)c(/C=C/c5cc(OC)c(OC)cc5[N+](=O)[O-])n4[B-]3(F)F)C(C)=C2I)c([N+](=O)[O-])cc1OC | inactive | 860 nM | Non-Toxic |
| C=Cc1c(C)c2cc3nc(c(CC(=O)O)c4[nH]c(cc5nc(cc1[nH]2)C(C)=C5CC)c(C)c4C(=O)O)[C@@H](CCC(=O)O)[C@@H]3C [CHLORIN E6] |  | 390 nM |  |
